Test results: ChEMBL document CHEMBL4513216, “Probing the Open Global Health Chemical Diversity Library for Multistage-Active Starting Points for Next-Generation Antimalarials” (ACS Infect Dis, 2020)

Assay: Toxicity liver stage against HepG2, at 10uM
Assay type: cell-based
Set-up: test concentration 10 uM, cell line HepG2-A16-CD81EGFP
Settings: human, HepG2-A16-CD81EGFP cells; read-out: INHIBITION
Method in brief: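 Uninfected HepG2-A16-CD81EGFP cells, 3 × 10^3 per well, 1536-well, plated on prespotted compound at 10 μM final, parasite-free screening media added to match infected plates; puromycin 10 μM positive, DMSO 0.5% negative; run in parallel with 48 h PbLuc assay at 37 °C, 5% CO2; viability by CellTiter-Glo luminescence, normalized to controls.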

SMILES	cytotoxicity at 10 µM
CC(SCC(=O)NC(N)=O)c1ccc(Cl)cc1 (stereo not drawn)	4.86%
O=C(c1ccc[nH]1)N1CCc2c(COCC3CC3)cncc2C1	5.71%
Cn1cc(CCC(=O)N2CCCC(n3cncn3)C2)cn1 (stereo not drawn)	-15.1%
Cc1nc(CNC(=O)Nc2cc(C(F)(F)F)c[nH]c2=O)cs1	0.868%
O=C(CCC(=O)N1CCc2[nH]c3ccccc3c2C1)NCc1ccco1	3.59%
c1csc(CN2Cc3nc(CN4CCCC4)oc3C2)c1	4.59%
Clc1cc(NCc2ncc[nH]2)nc2[nH]ccc12	6.68%
O=C(c1scc2c1OCCO2)N1CCOC(Cc2ccc(F)cc2)C1 (stereo not drawn)	1.73%
Cc1ccc(NC2CCN(C(=O)C(C)n3cncn3)CC2)nn1 (stereo not drawn)	-14.2%
COc1cccc(CCCNC(=O)N2CCC(O)(C(F)(F)F)C2)c1 (stereo not drawn)	-4.25%
Cc1nc(O)c2nnn(C[C@H]3CCCN3C(=O)c3ccccc3F)c2n1	-20.4%
Cn1c2ccc(F)cc2c2ncn(CCN3CCOCC3)c(=O)c21	18.2%
O=C(CCn1cncn1)NCCOc1cccc(Cl)c1	1.58%
Cc1nccn1CCC1CCCCN1C(=O)c1ccc(N(C)C)cc1 (stereo not drawn)	0.811%
CNC(=O)C1CCCCN1C(=O)CCn1cnc2sccc2c1=O (stereo not drawn)	-7.18%
CC(C)N1CCCCC1c1cc(CO)[nH]n1 (stereo not drawn)	4.61%
CCC(=O)N1CCC(Cc2cnc(Nc3cnccn3)cn2)CC1	-2.19%
CCS(=O)(=O)N1Cc2nccn2CC(CN2CCCC2)C1 (stereo not drawn)	-124%
COc1ccc(C)cc1C(=O)NC1(C#N)CCOCC1	1.98%
Cc1ccc(C)c(-n2ccc3nc(N4CCCC4)ncc3c2=O)c1	18.6%
COc1ccc2cc(C(=O)NCCNc3ccc(C)nn3)[nH]c2c1	-3.09%
O=C(NCCS(=O)(=O)N1CCN(c2ncccn2)CC1)C1CCCC1	-3.91%
Cn1cc(C2CCCN2C(=O)Cc2n[nH]c3ccccc23)cn1 (stereo not drawn)	2.56%

SMILES	cytotoxicity at 10 µM
COc1c(C2CCCN2C(=O)c2cccn2C)c(C)nn1C (stereo not drawn)	-1.88%
CSCc1ccc(N2CCN(c3ccc(Cl)cn3)CC2)nc1	-9.64%
CC(NCc1ccncc1)c1cc2c(cc1Br)OCCO2 (stereo not drawn)	-1.41%
Cc1c(Cl)cccc1N1CC(c2nnc(N)s2)CC1=O (stereo not drawn)	7.38%
COc1ccc(Cl)cc1CS(=O)(=O)Cc1cc(C)on1	6.06%
O=C(c1ccc(Br)o1)N1CCCC(n2cncn2)C1 (stereo not drawn)	-3.22%
CS(=O)(=O)Nc1ccn(Cc2cccc(Cl)c2)n1	8.66%
Cc1ccccc1CCCN(Cc1ccccn1)S(C)(=O)=O	9.53%
COCCNC(=O)NC(C)COc1ccc(F)cc1F (stereo not drawn)	4.14%
CN1CCC2(CC1)CN(C)C(=O)C[C@@H]2C(F)(F)F	-144%
Cc1ccc(N2C[C@@H]3OCCN(Cc4c(C)noc4C)[C@@H]3C2)nn1	-1.62%
CC(C)CCNC(=O)c1sccc1N(C)S(=O)(=O)c1ccccc1	9.33%
CC(=O)N1CCCc2ccc(S(=O)(=O)N3CCCCC3C)cc21 (stereo not drawn)	-15.1%
COC(=O)CCCNC(=O)N1CCc2c([nH]c3ccc(Cl)cc23)C1	9.43%
O=C(C1CCCO1)N1CCC(O)(Cn2ccc3ccncc32)CC1 (stereo not drawn)	-29.9%
CS(=O)(=O)c1cn[nH]c1C1CCCN(C(=O)CN2CCOCC2)C1 (stereo not drawn)	-22.8%
Cc1ccc(C)c(C(C(=O)O)N2CCCN(Cc3ccccn3)CC2)c1 (stereo not drawn)	-15.6%
Clc1ccc(CN2CCCC(Cn3cncn3)C2)c2ncccc12 (stereo not drawn)	-13.7%
Cc1cc(N2CCCCCC2)n2nc(C)c(C)c2n1	-6.23%
COC(=O)[C@@H](NC(=O)c1coc(COc2cccc(F)c2)n1)C(C)C	-142%
CC(C)CS(=O)(=O)NC(=O)c1ccc2c(c1)ncn2C	-9.94%
COCCc1noc(CN2CCC3(CCCO3)CCC2=O)n1 (stereo not drawn)	5.35%
CCN(Cc1cnn(CC)c1)C(=O)CN1C(=O)CCc2ccccc21	-2.17%

SMILES	cytotoxicity at 10 µM
COc1cc(Cl)cc(CN2CCCC(N3CCCC3)C2)c1OC (stereo not drawn)	-3.88%
CC(=O)c1c(N(C)C)ccnc1C(F)(F)F	1.1%
Cc1n[nH]cc1CNCC1(c2ccccc2Cl)CCOCC1	8.16%
Nc1cc(-c2nccnc2N2CCCC2)c2cc[nH]c2n1	13.6%
COCCCN1CC2(CCCCN2C(=O)c2ccsc2)CC1=O (stereo not drawn)	5.03%
CC(C)(CNC1CCCN(Cc2ccccc2F)C1)CN1CCOCC1 (stereo not drawn)	6.21%
Cc1csc(NC(=O)CN(C)CCOc2cccc(F)c2)n1	0.115%
Cc1cc(CN2CCCCC2Cn2cncn2)no1 (stereo not drawn)	-8.89%
CCOc1ccccc1C(=O)Nc1cccc(C[S+](C)[O-])c1C (stereo not drawn)	-4.35%
O=C(c1ccc[nH]1)N1CC2(CCN(c3nccs3)C2)C1	5.68%
CN(C)C(=O)CN1CCc2ncnc(C3CC3)c2CC1	-94.1%
Cc1nn(C)c(C)c1C(C(=O)O)N1CCc2ccccc2C1 (stereo not drawn)	-0.492%
Cc1ccc(C(=O)N2CCSCC2)cc1N1CCNC1=O	-6.33%
COc1cc(C(C)=O)ccc1SCC(=O)Nc1ccccn1	11.7%
CCCc1nc2c(c(C)c(C)n2Cc2ccncc2)c(N)c1CC	14.3%
CCC1CN(C(=O)c2ccccc2N2CCOCC2)CCN1C(C)C (stereo not drawn)	7.72%
O=C(O)c1cnc(N2CCC(O)CC2)nc1COc1ccc(F)cc1	-7.52%
Cc1ccsc1C(=O)N1CCC2(CC1)C(=O)N(C)CCN2CC1CC1	-110%
CC(C)c1nc2c(n1C)CCN(Cc1cccc(C(N)=O)c1)C2	-7.39%
Cc1nc(C)n(CC2CCCN2Cc2cn3ccsc3n2)n1 (stereo not drawn)	-10.7%
c1cnc(N2CCO[C@H]3[C@H](OCCN4CCOCC4)CC[C@@H]32)nc1	-10.2%
COc1ccc(S(=O)(=O)N2CCc3ccc(Cl)cc32)cc1C(=O)O	-11.6%
O=C(NC1(c2nnn(CC3CCCO3)n2)CCCC1)c1ccccc1 (stereo not drawn)	13.2%

SMILES	cytotoxicity at 10 µM
O=C(COCc1nc(-c2ccncc2)no1)N1CCCCC1	5.4%
CS(=O)(=O)CCSc1nnc(Cc2ccccc2F)o1	0.313%
O=C(NC[C@]1(O)CCN(Cc2ccccc2F)C[C@H]1O)c1c[nH]cn1	4.41%
CC(C)(O)CN1CCN(C(=O)COC2CCCC2)CC1	1.46%
CC1(C)[C@H](Cc2cc(CN3CCOCC3)on2)C[C@@H]1NC(=O)C1CCC1	-6.67%
CCCn1c(C)cc(C(=O)CN2C(=O)c3ccccc3CS2(=O)=O)c1C	-1.94%
COCC(=O)Nc1ccnn1-c1ccc(Cl)cc1	2.18%
O=C(NCC1(O)CCOc2ccccc21)Nc1ccccc1 (stereo not drawn)	-4.2%
CC(=O)c1cc(CC(=O)NCc2ccsc2)cs1	2.29%
Cc1ccnc(N2CCC(=O)N(Cc3ccc(F)cc3)C(C(C)C)C2)n1 (stereo not drawn)	0.538%
Cn1cc(-c2ncnc3c2CCN(CC2CCOC2)CC3)cn1 (stereo not drawn)	-112%
CC1COCCN1C(=O)Nc1cnc2c(cnn2C(C)C)c1 (stereo not drawn)	-2.21%
CCc1cnc(C)nc1NCCN1CCCC(C(N)=O)C1 (stereo not drawn)	-2.54%
CCCn1nccc1NC(=O)CN1CCC[C@H]1CO	-1.8%
NC(=O)CN(Cc1ncc(-c2ccc(F)cc2)o1)C1CCCC1	-6.19%
CC(C)NC(=O)CCN1CCCC1c1cccc2c1OCCO2 (stereo not drawn)	0.354%
CC(C)CCC(C)NC(=O)Nc1ccccn1 (stereo not drawn)	5.28%
CN(C)S(=O)(=O)NCCn1nc(-c2ccccc2)n(C)c1=O	-2.17%
Cc1c(C(=O)N(C)CC(F)(F)F)nnn1-c1ccc(F)cc1	7.92%
COCCOC(=O)N1CC2=CC(C)(C)COc3ccc(OC)c(c32)C1	1.22%
Fc1cnc(N2CC[C@@H](N3CCOCC3)[C@@H]2Cc2cccnc2)nc1	11.7%
CC(=O)NC1CCN(c2c(C#N)cnc3c(C)cc(F)cc23)CC1	7.72%
Cc1cnc(N2CCOC3(CCCN(C(=O)C(C)C)C3)C2)nc1 (stereo not drawn)	10.9%

SMILES	cytotoxicity at 10 µM
Cc1ccc(CC2COCCN(S(=O)(=O)c3ccccc3)C2)nc1 (stereo not drawn)	-4.48%
CCOC(C)C(=O)N1CCN(S(C)(=O)=O)CC1 (stereo not drawn)	-5.35%
Cc1nc(CN2CCOC(c3nc(C(C)C)n[nH]3)C2)oc1C (stereo not drawn)	-7.98%
O=C1CC(C2CCCCC2)c2c(n(C3CCCC3)[nH]c2=O)N1 (stereo not drawn)	-5.01%
Cn1c(NCC(O)c2ccc(F)cc2)c(C#N)c(=O)n(C)c1=O (stereo not drawn)	-7.57%
NC(=O)CN(C(=O)c1c[nH]c2ncccc12)C1CCCC1	0.441%
CCc1nnc2n1CCN(C(=O)CCc1ccc(C)c(Cl)c1)C2	-4.01%
Cc1nc(CNC2CCc3ncnn3C2)oc1C (stereo not drawn)	-3.86%
COc1ccc(CN(C)[C@@H]2CN(C(=O)c3cccs3)C[C@H]2O)cc1	-0.619%
CC(C)c1nn(C)c(N2CCOCC2)c1CN[C@H](C)CO	-7.67%
CCn1cc(-n2cc3nc(N4CCOCC4)[nH]cc-3c2=O)cn1	3.43%
Cn1ncc(CN2CCc3onc(-c4cccc(F)c4)c3C2)c1C1CC1	1.31%
CCn1ccnc1CN1CCCN(C(=O)COC2CCCC2)CC1	-6.58%
Cn1cnc(S(=O)(=O)N2CCCc3c(F)cc(F)cc32)c1Cl	0.333%
COC(=O)c1ccc(-c2cc(C(F)(F)F)cc(N(C)C)n2)cc1	-0.409%
CNC(=O)c1cccnc1NCc1ccc(-n2cccn2)cc1	14.1%
CCN(C)CCNC(=O)Cc1nc(-c2ccco2)oc1C	-12.5%
COCCC(=O)N1CCCC([C@@H]2C[C@H](C(F)F)n3ncnc3N2)C1 (stereo partly drawn)	-1.28%
CCc1ccc(C(=O)N2CCN(CCO)CC2)o1	-5.22%
CS(=O)(=O)N1CCC2(CC1)CN(CC1CC1)CC21CCNC1=O (stereo not drawn)	1.26%
NC(=O)C(NC(=O)COC1CCCC1)c1ccccc1 (stereo not drawn)	3.25%
